≈ marks a conversion by molar mass, not a printed value. Calls of active or inactive are those of the source. The calls are words filed in the database; no cut-off is given here.
Legend:
[1] = Inhibition of Escherichia coli MurD after 30 mins by HPLC analysis
Procedure, shortened: (§1)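 Radioactivity-based ligase assay on E. coli or S. aureus MurD or MurE, run with Tween-20 detergent present to prevent nonspecific inhibition by compound aggregates; IC50 values reported.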

Staphylococcus aureus [2] = assay: Inhibition of Staphylococcus aureus MurE assessed as residual activity at 500 uM after 30 mins by HPLC analysis
Escherichia coli [3] = assay: Inhibition of Escherichia coli MurE assessed as residual activity at 500 uM after 30 mins by HPLC analysis
Procedure, shortened: (§2)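 Radioactivity-based ligase assay with Tween-20 detergent present to prevent aggregate-driven inhibition; residual enzyme activity measured with compound at a single fixed concentration of 200 μM or 500 μM.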

[4] = Inhibition of Staphylococcus aureus MurE after 30 mins by HPLC analysis; procedure, shortened: as §1
Staphylococcus aureus [5] = assay: Antimicrobial activity against methicillin-resistant Staphylococcus aureus ATCC 43300 after 18 to 24 hrs by macrodilution method; type: functional
HepG2 = assay: Cytotoxicity against human HepG2 cells up to 200 uM after 24 hrs by MTT assay; type: cell-based; conditions: hepg2, 24 h
[6] = Inhibition of Escherichia coli MurE after 30 mins by HPLC analysis; procedure, shortened: as §1
Escherichia coli [7] = assay: Antimicrobial activity against Escherichia coli ATCC 25922 after 18 to 24 hrs by macrodilution method; type: functional
Pseudomonas aeruginosa = assay: Antimicrobial activity against Pseudomonas aeruginosa ATCC 27853 after 18 to 24 hrs by macrodilution method; type: functional
Staphylococcus aureus [8] = assay: Antimicrobial activity against Staphylococcus aureus ATCC 29213 after 18 to 24 hrs by macrodilution method; type: functional
Enterococcus faecalis = assay: Antimicrobial activity against Enterococcus faecalis ATCC 29212 after 18 to 24 hrs by macrodilution method; type: functional
[9] = Inhibition of Staphylococcus aureus MurD after 30 mins by HPLC analysis; procedure, shortened: as §1
Escherichia coli [10] = assay: Inhibition of Escherichia coli MurE assessed as residual activity at 200 uM after 30 mins by HPLC analysis; procedure, shortened: as §2
Staphylococcus aureus [11] = assay: Inhibition of Staphylococcus aureus MurE at 200 uM after 30 mins by HPLC analysis; procedure, shortened: as §2

Row | Activity (Staphylococcus aureus [2]) [%] | Activity (Escherichia coli [3]) [%] | Compound | IC50 [1] [µM] | IC50 [4] [µM] | MIC (Staphylococcus aureus [5]) [mg/L] | Activity (HepG2) | IC50 [6] [µM] | MIC (Escherichia coli [7]) [mg/L] | MIC (Pseudomonas aeruginosa) [mg/L] | MIC (Staphylococcus aureus [8]) [mg/L] | MIC (Enterococcus faecalis) [mg/L] | IC50 [9] [µM] | Activity (Escherichia coli [10]) [%] | inhibition (Staphylococcus aureus [11])
1 | 64 | 64 | O=C(O)CC[C@@H](NC(=O)c1cccc(CNc2ccc(/C=C3\SC(=O)NC3=O)cc2)c1)C(=O)O | 35 | – | – | – | – | – | – | – | – | – | – | –
2 | – | – | O=C(O)CC[C@@H](NC(=O)c1cccc(NCc2ccc(/C=C3\SC(=S)NC3=O)cc2)c1)C(=O)O | 8.2 | 17 | 8 (≈ 16 µM) | Non-toxic | 180 | > 128 | > 128 | 8 (≈ 16 µM) | 64 (≈ 128 µM) | 6.4 | – | –
3 | – | – | O=C(O)CC[C@@H](NC(=O)c1cccc(NCc2ccc(/C=C3\SC(=O)NC3=O)cc2)c1)C(=O)O | 36 | > 200 | > 128 | – | 200 | > 128 | > 128 | > 128 | > 128 | 100 | 51 | inactive
